Experimental data taken from article PMC8526398 (Bioorganic & medicinal chemistry letters, 2021).

Experiments:
EGFR/GRB2 PPI = conditions: cited from earlier work
[1] = Parallel artificial membrane permeability assay; format: in vitro ADME; conditions: PAMPA, 1% egg lecithin in n-dodecane
Method in brief: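 Artificial membrane of 1% egg lecithin in n-dodecane. Test compound at 500 μM added to the donor side; incubated 5 h at room temperature. Compound in the receiving solution quantified by HPLC. Percent transport (%T) and apparent permeability coefficient (Papp, cm·s−1) calculated from previously reported equations; values given with SD.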

[2] = molecular target: full-length human GRB2 (EGFR/GRB2 PPI) (Homo sapiens, UniProt P62993); format: binding
Chain of full-length human GRB2 (EGFR/GRB2 PPI) (P62993 whole entry): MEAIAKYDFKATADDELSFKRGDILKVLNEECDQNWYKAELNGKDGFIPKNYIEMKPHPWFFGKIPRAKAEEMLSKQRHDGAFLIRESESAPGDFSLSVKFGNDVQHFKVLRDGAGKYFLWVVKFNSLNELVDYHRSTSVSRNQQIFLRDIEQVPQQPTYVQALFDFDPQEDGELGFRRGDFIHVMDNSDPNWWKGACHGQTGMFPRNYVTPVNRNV

For `CC(=O)N[C@@H](Cc1ccc(OP(=O)(O)O)cc1)C(=O)NC1(C(=O)N[C@@H](CC(N)=O)C(=O)NCCCc2cccc3ccccc23)CCCCC1` [Compound 2], the “IC50 relative to compound 1” value (EGFR/GRB2 PPI) is given as “two orders of magnitude lower than 1”.
In the case of `NC(=O)C[C@@H]1NC(=O)C2(CCCCC2)NC(=O)C[C@@H](c2ccc(CP(=O)(O)O)cc2)/C=C/C[C@@H](Cc2cccc3ccccc23)CNC1=O` [Compound 3], the “permeability through the artificial membrane (in words)” value [1] is reported as “poor permeability”.
For `NC(=O)C[C@@H]1NC(=O)C2(CCCCC2)NC(=O)[C@@H](CC(=O)O)[C@@H](c2ccc(CP(=O)(O)O)cc2)/C=C/C[C@@H](Cc2cccc3ccccc23)CNC1=O` [Compound 4], the IC50 (EGFR/GRB2 PPI) is given as 2 nM.
For `NC(=O)C[C@@H]1NC(=O)C2(CCCCC2)NC(=O)C[C@@H](c2ccc(CC(=O)O)cc2)/C=C/C[C@@H](Cc2cccc3ccccc23)CNC1=O` [Compound 7], the “permeability through the artificial membrane (in words)” value [1] was “good permeability”.
`COC(=O)Cc1ccc([C@H]2/C=C/C[C@@H](Cc3cccc4ccccc34)CNC(=O)[C@H](CC(N)=O)NC(=O)C3(CCCCC3)NC(=O)C2)cc1` [Compound 8] gave a Ki [2] greater than 20000 nM.
